Measured values published in ChEMBL document CHEMBL3877276, “Design, synthesis, and biological evaluation of cyclic-indole derivatives as anti-tumor agents via the inhibition of tubulin polymerization” (Eur J Med Chem, 2017).
The source made the active and inactive calls. The calls are words filed in the database; no cut-off is given here.

Experiments:
[1] = Antiproliferative activity against human Bel7402 cells measured after 48 hrs by MTT assay; format: functional, cell-based; conditions: Bel-7402, 48 h
[2] = Antiproliferative activity against human PC3 cells measured after 48 hrs by MTT assay; format: functional, cell-based; conditions: PC-3, 48 h
[3] = Antiproliferative activity against human LoVo cells measured after 48 hrs by MTT assay; format: functional, cell-based
[4] = Antiproliferative activity against human A549 cells measured after 48 hrs by MTT assay; format: functional, cell-based; conditions: A549, 48 h
[5] = Inhibition of porcine brain tubulin polymerization measured every 60 secs for 90 mins by fluorescence assay; parameters: species or system Sus scrofa
In short: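 Porcine brain tubulin in a fluorescence kit. Reaction mix: 80.0 mM PIPES sesquisodium (pH 6.9), 2.0 mM MgCl2, 0.5 mM EGTA, 1 mM GTP, 10.2% glycerol. Compound added and mix pre-warmed 1 min at 37 °C, then tubulin added to start. Fluorescence (ex 340, em 410 nm) read every 60 s for 90 min. IC50 from area under curve, three independent experiments.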

[6] = Antiproliferative activity against human MCF7 cells measured after 48 hrs by MTT assay; format: functional, cell-based; conditions: MCF7, 48 h
[7] = Antiproliferative activity against human HeLa cells measured after 48 hrs by MTT assay; format: functional, cell-based
[8] = Antiproliferative activity against human A2780 cells measured after 48 hrs by MTT assay; format: functional, cell-based; conditions: A2780, 48 h
[9] = Cell cycle arrest in human A549 cells assessed as reduction in G1 phase at 10 to 50 nM measured after 24 to 48 hrs by propidium iodide staining based flow cytometry; format: functional
In short: (§1)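 A549 seeded at 3×10^5 cells/well and treated 24 or 48 h. Trypsinized, fixed in 70% ethanol at 4 °C overnight, RNase A 37 °C 30 min, then PI 4 °C 30 min. DNA content of 10,000 events read by flow cytometry at 488 nm. Three repeats.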

[10] = Cell cycle arrest in human A549 cells assessed as accumulation at G2/M phase at 10 nM measured after 24 hrs by propidium iodide staining based flow cytometry relative to control; format: functional; in short: as §1
A549 [11] = test: Cytotoxicity against human A549 cells assessed as change in cell morphology at 20 to 200 nM measured after 48 hrs by phase contrast microscopy; format: functional, cell-based
In short: (§2)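 A549 cells and quiescent HUVECs (0.5% fetal calf serum, no growth factor) treated at 20 and 200 nM for 48 h. Morphology (rounding, shrinkage, blebbing, detachment) inspected by microscopy.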

A549 [12] = test: Induction of apoptosis in human A549 cells by Annexin-V-FITC/propidium iodide staining based flow cytometry; format: functional, cell-based
In short: (§3)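 A549 seeded at 3×10^5 cells/well and treated at 10, 20 or 50 nM for 24 or 48 h, then harvested. Annexin V-FITC in HEPES 10 mM/NaCl 140 mM/CaCl2 2.5 mM (pH 7.4) 15 min at room temperature, then PI 10 min. About 10,000 events by flow cytometry, quadrants scored as early or late apoptotic. Three repeats.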

A549 [13] = test: Disruption of cellular microtubule network in human A549 cells measured after 12 hrs by Hochest 33342 staining based laser confocal microscopy; format: cell-based
A549 [14] = test: Induction of apoptosis in human A549 cells assessed as late and early apoptotic cells at 20 nM measured after 24 hrs by Annexin-V-FITC/propidium iodide staining based flow cytometry (reference value: 0.63 %); format: functional; in short: as §3
[15] = Selectivity ratio of IC50 for human BJ cells to IC50 for human A549 cells; format: ADME, cell-based; conditions: BJ cells versus A549 cells, read-out: Ratio IC50
In short: (§4)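 Ratio = IC50 in the normal line (HUVEC quiescent in 0.5% fetal calf serum without growth factor, MCF-10A, BJ or HLF) divided by IC50 in A549.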

[16] = Antiproliferative activity against human BJ cells measured after 48 hrs by MTT assay; format: cell-based
In short: (§5)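 Cells in log phase plated at 5×10^3 cells/well, grown 24 h at 37 °C, 5% CO2, then exposed to a range of compound concentrations for 48 h. MTT (5 mg/mL stock) added, formazan dissolved in DMSO, absorbance read at 570 nm. IC50 from nonlinear regression, at least three independent experiments. Quiescent HUVECs kept in endothelial medium with 0.5% fetal calf serum, no growth factor.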

[17] = Antiproliferative activity against HUVEC in presence of fetal calf serum and absence of growth factor measured after 48 hrs by MTT assay; format: cell-based; conditions: Homo sapiens; in short: as §5
A549 [18] = test: Induction of apoptosis in human A549 cells assessed as late and early apoptotic cells at 50 nM measured after 24 hrs by Annexin-V-FITC/propidium iodide staining based flow cytometry (reference value: 0.63 %); format: functional; in short: as §3
[19] = Antiproliferative activity against HLF measured after 48 hrs by MTT assay; conditions: Homo sapiens; in short: as §5
A549 [20] = test: Disruption of cellular microtubule network in human A549 cells assessed as blockade of cell mitosis measured after 12 hrs by Hochest 33342 staining based laser confocal microscopy
A549 [21] = test: Induction of apoptosis in human A549 cells assessed as late and early apoptotic cells at 10 nM measured after 24 hrs by Annexin-V-FITC/propidium iodide staining based flow cytometry (reference value: 0.63 %); format: functional; in short: as §3
[22] = Cytotoxicity against HUVEC assessed as change in cell morphology at 200 nM in presence of fetal calf serum and absence of growth factor measured after 48 hrs by phase contrast microscopy; format: toxicity, cell-based; conditions: human, 0.2 µM; in short: as §2
A549 [23] = test: Induction of apoptosis in human A549 cells assessed as late and early apoptotic cells at 10 nM measured after 48 hrs by Annexin-V-FITC/propidium iodide staining based flow cytometry (reference value: 0.63 %); format: functional; in short: as §3
[24] = Cytotoxicity against HUVEC assessed as change in cell morphology at 20 nM in presence of fetal calf serum and absence of growth factor measured after 48 hrs by phase contrast microscopy; format: toxicity, cell-based; conditions: human, 0.02 µM; in short: as §2
[25] = Cell cycle arrest in human A549 cells assessed as accumulation at G2/M phase at 25 nM measured after 24 hrs by propidium iodide staining based flow cytometry relative to control; format: functional; in short: as §1
[26] = Selectivity ratio of IC50 for HLF to IC50 for human A549 cells; format: ADME, cell-based; conditions: HLF versus A549 cells, read-out: Ratio IC50; in short: as §4
[27] = Antiproliferative activity against human MCF10A cells measured after 48 hrs by MTT assay; format: cell-based; conditions: MCF-10A; in short: as §5
A549 [28] = test: Induction of apoptosis in human A549 cells assessed as late and early apoptotic cells at 50 nM measured after 48 hrs by Annexin-V-FITC/propidium iodide staining based flow cytometry (reference value: 0.63 %); format: functional; in short: as §3
[29] = Cell cycle arrest in human A549 cells assessed as accumulation at G2/M phase at 50 nM measured after 24 hrs by propidium iodide staining based flow cytometry relative to control; format: functional; in short: as §1
[30] = Selectivity ratio of IC50 for HUVEC in presence of fetal calf serum and absence of growth factor to IC50 for human A549 cells; format: cell-based; conditions: HUVEC versus A549 cells, read-out: Ratio IC50; in short: as §4
[31] = Selectivity ratio of IC50 for human MCF10A cells to IC50 for human A549 cells; format: ADME, cell-based; conditions: MCF10A cells versus A549 cells, read-out: Ratio IC50; in short: as §4
A549 [32] = test: Induction of apoptosis in human A549 cells assessed as late and early apoptotic cells at 20 nM measured after 48 hrs by Annexin-V-FITC/propidium iodide staining based flow cytometry (reference value: 0.63 %); format: functional; in short: as §3

Compound: COc1ccc(/C=C\c2cc(OC)c(OC)c(OC)c2)cc1O [COMBRETASTATIN A4]
- IC50 [1]: 13 nM
- IC50 [2]: 26 nM
- IC50 [3]: 17 nM
- IC50 [4]: 10 nM
- IC50 [5]: 1120 nM
- IC50 [6]: 29 nM
- IC50 [7]: 12 nM

Compound: COc1cc(C2=CCCCc3c2ccc2c3c(C=O)cn2C)cc(OC)c1OC
- IC50 [1]: 49 nM
- IC50 [8]: 33 nM
- IC50 [2]: 31 nM
- IC50 [3]: 52 nM
- IC50 [4]: 29 nM
- IC50 [5]: 470 nM
- IC50 [6]: 59 nM
- IC50 [7]: 41 nM

Compound: COc1cc(C2=CCCCc3c2ccc2c3CCN2)cc(OC)c1OC
- IC50 [1]: 797 nM
- IC50 [8]: 597 nM
- IC50 [2]: 741 nM
- IC50 [3]: 1120 nM
- IC50 [4]: 312 nM
- IC50 [6]: 812 nM
- IC50 [7]: 701 nM

Compound: CCn1ccc2c3c(ccc21)C(c1cc(OC)c(OC)c(OC)c1)=CCCC3
- IC50 [1]: 66 nM
- IC50 [8]: 32 nM
- IC50 [2]: 85 nM
- IC50 [3]: 39 nM
- IC50 [4]: 56 nM
- IC50 [6]: 79 nM
- IC50 [7]: 61 nM

Compound: COC(=O)C(=O)c1cn(C)c2ccc3c(c12)CCCC=C3c1cc(OC)c(OC)c(OC)c1
- IC50 [1]: > 10000 nM
- IC50 [8]: > 10000 nM
- IC50 [2]: > 10000 nM
- IC50 [3]: > 10000 nM
- IC50 [4]: > 10000 nM
- IC50 [6]: > 10000 nM
- IC50 [7]: > 10000 nM

Compound: COc1cc(C2=CCCCc3c2ccc2[nH]cc(C=O)c32)cc(OC)c1OC
- IC50 [1]: 1260 nM
- IC50 [8]: 1020 nM
- IC50 [2]: 950 nM
- IC50 [3]: 1130 nM
- IC50 [4]: 470 nM
- IC50 [6]: 2060 nM
- IC50 [7]: 860 nM

Compound: COc1cc(C2CCCCc3c2ccc2c3ccn2C)cc(OC)c1OC (stereo not given)
- IC50 [1]: 39 nM
- Activity [9]: Active
- IC50 [8]: 37 nM
- Activity [10]: 41%
- Activity (A549 [11]): Active
- Activity (A549 [12]): Dose-dependent effect
- Activity (A549 [13]): Active
- Activity (A549 [14]): 39.6%
- selectivity ratio [15]: 55
- IC50 [2]: 47 nM
- IC50 [16]: 1210 nM
- IC50 [17]: 213 nM
- Activity (A549 [18]): 59.8%
- IC50 [3]: 49 nM
- IC50 [19]: 1670 nM
- IC50 [4]: 22 nM
- Activity (A549 [20]): Active
- Activity (A549 [21]): 22.8%
- Activity [22]: Toxic
- IC50 [5]: 150 nM
- Activity (A549 [23]): 41.4%
- Activity [24]: Non-Toxic
- IC50 [6]: 51 nM
- Activity [25]: 55.1%
- selectivity ratio [26]: 76.1
- IC50 [7]: 56 nM
- IC50 [27]: 672 nM
- Activity (A549 [28]): 60.2%
- Activity [29]: 72.1%
- selectivity ratio [30]: 9.68
- selectivity ratio [31]: 30.5
- Activity (A549 [32]): 58.4%

Compound: COc1cc(C2=CCCCc3c2ccc2[nH]ccc32)cc(OC)c1OC
- IC50 [1]: 620 nM
- IC50 [8]: 1010 nM
- IC50 [2]: 980 nM
- IC50 [3]: 520 nM
- IC50 [4]: 451 nM
- IC50 [6]: 1560 nM
- IC50 [7]: 790 nM

Compound: COc1cc(C2=CCCCc3c2ccc2c3CCN2C)cc(OC)c1OC
- IC50 [1]: 61 nM
- IC50 [8]: 69 nM
- IC50 [2]: 77 nM
- IC50 [3]: 79 nM
- IC50 [4]: 56 nM
- IC50 [5]: 1040 nM
- IC50 [6]: 58 nM
- IC50 [7]: 45 nM

Compound: COc1cc(C2=CCc3c2ccc2c3ccn2C)cc(OC)c1OC
- IC50 [1]: 561 nM
- IC50 [8]: 186 nM
- IC50 [2]: 412 nM
- IC50 [3]: 297 nM
- IC50 [4]: 149 nM
- IC50 [6]: 449 nM
- IC50 [7]: 326 nM

Compound: COc1cc(C2=CCCCc3c2ccc2c3c(CO)cn2C)cc(OC)c1OC
- IC50 [1]: 46 nM
- IC50 [8]: 31 nM
- IC50 [2]: 49 nM
- IC50 [3]: 32 nM
- IC50 [4]: 43 nM
- IC50 [5]: 410 nM
- IC50 [6]: 63 nM
- IC50 [7]: 33 nM

Compound: CCCn1ccc2c3c(ccc21)C(c1cc(OC)c(OC)c(OC)c1)=CCCC3
- IC50 [1]: 480 nM
- IC50 [8]: 240 nM
- IC50 [2]: 690 nM
- IC50 [3]: 690 nM
- IC50 [4]: 520 nM
- IC50 [6]: 780 nM
- IC50 [7]: 600 nM

Compound: COc1cc(C2=CCCCc3c2ccc2c3ccn2C)cc(OC)c1OC
- IC50 [1]: 78 nM
- IC50 [8]: 44 nM
- IC50 [2]: 93 nM
- IC50 [3]: 47 nM
- IC50 [4]: 49 nM
- IC50 [5]: 580 nM
- IC50 [6]: 69 nM
- IC50 [7]: 56 nM
